Measurements pooled from the literature.
Lines come from different studies, so protocols differ.
CYP2C19: Cytochrome P450 2C19 (CYP2C19, Homo sapiens, UniProt P33261)

CCOC(=O)[C@@](C)(O)[C@@H]1C[C@@H](CO[Si](c2ccccc2)(c2ccccc2)C(C)(C)C)O[C@H]1n1cc(F)c(=O)[nH]c1=O — CC50 (A549; cell growth or viability, MTT; 42 h): 236 µM
Cl.Cl.O=C(CCN1CCCCC1)c1ccc(-c2ccc(C(=O)CCN3CCCCC3)cc2)cc1 — Tmax (Sprague-Dawley rat, plasma; oral, 50 mg/kg): 0.65 h
COc1cc2c(c(OC)c1OC)-c1ccc(OC)c(=O)cc1[C@@H](NC(C)=O)CC2 — CC50 (HFF-1; cell growth or viability, resazurin; 72 h): 0.024 µM
CC(C)C[C@H](NC(=O)[C@H](CC1CCCCC1)NC(=O)/C=C/c1ccccc1)C(=O)N[C@H](C=O)C[C@@H]1CCCNC1=O — CC50 (A549; cell growth or viability, MTT; 24 h): > 100 µM
CC(C)(C)NC(=O)N[C@H](C(=O)N1C[C@H]2[C@@H]([C@H]1C(=O)NC(CC1CCC1)C(=O)C(N)=O)C2(C)C)C(C)(C)C (stereo partly drawn) — CC50 (A549; cell growth or viability, neutral red; 48 h): > 100 µM
COC(=O)C1CCN(C(=O)c2ccc(N(C)Cc3cnc4nc(N)nc(N)c4n3)cc2)CC1 — inhibition (CYP2C19; enzyme activity, inhibitor, luciferase; 10 µM): -29.4%
O=S(=O)([O-])c1cccc(P(c2ccccc2)c2ccccc2)c1.[Na+] — CC50 (NIH3T3; cell growth or viability, resazurin; 18 h): 189 µg/mL
CN1CCCCC1Cn1cc(C(=O)c2cc([N+](=O)[O-])ccc2I)c2ccccc21 (racemic) — C0 (mouse, plasma; intravenous, 25 mg/kg): 6 µg/mL
CC(C)C[C@H](NC(=O)[C@@H](NC(=O)c1ccc(Cl)cc1)C(C)C)C(=O)N[C@H](C=O)C[C@@H]1CCCNC1=O — CC50 (A549; cell growth or viability, MTT; 24 h): > 100 µM
CCC[C@@](N)(CO)CCc1ccc(OCCCCCC(C)C)cc1 — Cmax (dog, plasma; oral, 2.5 mg/kg): 69.2 nM
CC(C)C[C@H](NC(=O)[C@@H](NC(=O)c1ccoc1)C(C)C)C(=O)N[C@H](C=O)C[C@@H]1CCCNC1=O — CC50 (A549; cell growth or viability, MTT; 24 h): > 100 µM
O=C[C@H](C[C@@H]1CCNC1=O)NC(=O)[C@H](CC1CCCCC1)NC(=O)c1cc2ccccc2[nH]1 — Cmax (dog, plasma; intravenous, 4 mg/kg): 9770 µg/mL
C[C@H](NC(=O)/C=C/c1ccccc1)C(=O)N[C@H](C=O)C[C@@H]1CCCNC1=O — CC50 (A549; cell growth or viability, MTT; 24 h): > 100 µM
COC(=O)C(NC(=O)c1cn(CCCCCF)c2ccccc12)C(C)(C)C (stereo not drawn) — Tmax (male Sprague-Dawley rat, plasma; subcutaneous, 200 µg/kg): 2.83 h
N=c1c2c(-c3ccccc3)c(-c3ccccc3)n(Cc3ccccc3)c2ncn1[C@H]1CC[C@H](O)CC1 — clearance (male beagle dog, plasma; intravenous, 0.5 mg/kg, single dose): 1.2 mL/min/kg
CC(C)C[C@H](NC(=O)[C@@H](NC(=O)/C=C/c1ccccc1F)C(C)C)C(=O)N[C@H](C=O)C[C@@H]1CCCNC1=O — CC50 (A549; cell growth or viability, MTT; 24 h): > 100 µM
COC(=O)C1CCN(C(=O)c2ccc(NCc3cnc4nc(N)nc(N)c4n3)cc2)CC1 — inhibition (CYP2C19; enzyme activity, inhibitor, luciferase; 10 µM): -23.4%
Cc1ncc2n1-c1ccc(Cl)cc1C(c1ccccc1F)=NC2 — compound remaining (metabolic stability; beagle dog, hepatocytes; 1 µM, 4 h): 3%
